Active and inactive are the calls of the source. The rule behind the calls is not given here.
Columns and labels:
A2058 [1] = test: Apoptotic effect on A2058 cells by measuring hypodiploid DNA content after 18 hrs exposure to 5 uM; assay type: functional, Homo sapiens
In short: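 A2058 human melanoma cells kept at 37 °C in 5% CO2 and passaged with 5 mM EDTA. Exposed to agent at 5 μM for 18 h, trypsinized, fixed 30 min in ice-cold 70% ethanol, and treated with RNase A (1 mg/mL) at 37 °C for 30 min. Stained with PI for 30 min at room temperature in the dark. DNA content read by flow cytometry on 10 000 events, reported as the percentage of cells in the sub-G1 region.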

SF-268 = test: Antiproliferative activity against SF268 CNS cancer cells; assay type: functional; conditions: Homo sapiens
M14 = test: Antiproliferative activity against M14 melanoma cancer cells; assay type: functional; conditions: Homo sapiens
UACC-62 = test: Antiproliferative activity against UACC62 melanoma cancer cells; assay type: functional; conditions: Homo sapiens
RXF 393 = test: Antiproliferative activity against RXF393 Renal cancer cells; assay type: functional; conditions: Homo sapiens
SN12C = test: Antiproliferative activity against SN12C Renal cancer cells; assay type: functional; conditions: Homo sapiens
Nucleic Acid = test: Inhibition of cleavage activity of restriction endonuclease BamH1; assay type: nucleic-acid assay
In short: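 pBR322 plasmid DNA (0.5 μg) preincubated with compound at 5 μM in restriction buffer pH 7.5 plus BSA 0.1 mg/mL, 37 °C for 1 h. Excess BamHI (20 units) then added, 37 °C for a further 1 h, stopped at 65 °C for 20 min. Products run on 1.0% agarose in TAE at 100 V for 2 h and stained with ethidium bromide. Supercoiled/open-circular and fully linearized DNA run as controls.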

A2058 [2] = test: Accumulation of A2058 cells in G1 phase as a measure for cell cycle arrest at 4 uM; assay type: functional, Homo sapiens
In short: (§1)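 Human melanoma A2058 cells exposed to graded concentrations (0–4 μM) for 24 h, DMSO as control. Cells collected by trypsinization, fixed in ice-cold 70% ethanol 30 min, treated with 1 mg/mL RNase A at 37 °C 30 min, then stained with propidium iodide/citrate/Triton X-100 at room temperature 30 min in the dark. DNA content of 10 000 events read by flow cytometry; G1, S and G2/M fractions gated from histograms.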

A2058 [3] = test: Accumulation of A2058 cells in S phase as a measure for cell cycle arrest at 4 uM; assay type: functional, Homo sapiens; in short: as §1
A2058 [4] = test: Accumulation of A2058 cells in G2/M phase as a measure for cell cycle arrest at 4 uM; assay type: functional, Homo sapiens; in short: as §1
A2058 [5] = test: Apoptotic effect on A2058 cells by propidium iodide staining and Annexin V-FITC conjugate at 2 uM; assay type: functional, cell-based; conditions: Homo sapiens
In short: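 A2058 cells given graded concentrations for 24 h, then 10^6 cells per sample labelled with annexin V–FITC together with propidium iodide and analysed by two-parameter flow cytometry. Percentage of annexin V-positive cells reported per concentration.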

A2058 [6] = test: Accumulation of A2058 cells in G1 phase as a measure for cell cycle arrest at 1 uM; assay type: functional, Homo sapiens; in short: as §1
A2058 [7] = test: Accumulation of A2058 cells in S phase as a measure for cell cycle arrest at 1 uM; assay type: functional, Homo sapiens; in short: as §1
A2058 [8] = test: Accumulation of A2058 cells in G2/M phase as a measure for cell cycle arrest at 1 uM; assay type: functional, Homo sapiens; in short: as §1
A2058 [9] = test: Accumulation of A2058 cells in G1 phase as a measure for cell cycle arrest at 2 uM; assay type: functional, Homo sapiens; in short: as §1
A2058 [10] = test: Accumulation of A2058 cells in S phase as a measure for cell cycle arrest at 2 uM; assay type: functional, Homo sapiens; in short: as §1
A2058 [11] = test: Accumulation of A2058 cells in G2/M phase as a measure for cell cycle arrest at 2 uM; assay type: functional, Homo sapiens; in short: as §1

Activity (Nucleic Acid) | SMILES | Activity (A2058 [1]) [%] | GI50 (M14) [nM] | GI50 (UACC-62) [nM] | GI50 (SN12C) [nM] | other results
 | COc1cc2c(cc1OCCCCCNC(=O)c1cc3ccccc3[nH]1)N=C[C@@H]1CCCN1C2=O | 2.9 |  |  |  | 
 | COc1cc2c(cc1OC(=O)c1cc3ccccc3[nH]1)N=C[C@@H]1CCCN1C2=O | 38.5 | 162 | 290 | 210 | 
 | COc1cc2c(cc1O)N=C[C@@H]1CCCN1C2=O | 45 |  |  |  | 
Active | COc1cc2c(cc1OCCCCCCNC(=O)c1cc3ccccc3[nH]1)N=C[C@@H]1CCCN1C2=O | 50.6 |  |  |  | Activity (A2058 [2]): 29.2%; Activity (A2058 [3]): 42.8%; Activity (A2058 [4]): 12.5%; Activity (A2058 [5]): Active; Activity (A2058 [6]): 41.1%; Activity (A2058 [7]): 15.2%; Activity (A2058 [8]): 42.5%; Activity (A2058 [9]): 25.7%; Activity (A2058 [10]): 25.2%; Activity (A2058 [11]): 47.7%
Active | COc1cc2c(cc1OCCCCNC(=O)c1cc3ccccc3[nH]1)N=C[C@@H]1CCCN1C2=O | 46.8 |  |  |  | 

SMILES | Activity (Nucleic Acid) | Activity (A2058 [1]) [%] | GI50 (M14) [nM] | GI50 (UACC-62) [nM] | GI50 (SN12C) [nM] | other results
COc1cc2c(cc1OCCCNC(=O)c1cc3ccccc3[nH]1)N=C[C@@H]1CCCN1C2=O | Active | 46.8 | 173 | 203 | 410 | GI50 (SF-268): 27 nM; GI50 (RXF 393): 25 nM

— ChEMBL document CHEMBL1138123, “Design, synthesis, and biological evaluation of pyrrolo[2,1-c][1,4]benzodiazepine and indole conjugates as anticancer agents” (2006)
